Test results reported in ChEMBL document CHEMBL5532752, “Integrating a quinone substructure into histone deacetylase inhibitors to cope with Alzheimer's disease and cancer” (RSC Med Chem, 2024).
The source made the active and inactive calls. No cut-off for these calls is given here.

How the values were obtained:
[1] = tested on: SH-SY5Y; experiment: Induction of cell cycle arrest in human SH-SY5Y cells assessed as proportion of cells at sub-G1 phase at 10 uM incubated for 72 hrs by propidium iodide staining based flow cytometry (reference value: 5.56%)
[2] = tested on: SH-SY5Y; experiment: Cytotoxicity against human SH-SY5Y cells assessed as reduction in cell viability at 10 uM pretreated with antioxidant, NAC for 1 hr followed by incubation with drug for 24 hrs by MUH reagent based spectrophotometric analysis; format: functional
Summary of the method: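 SH-SY5Y pretreated 1 h with 2 mM NAC, then exposed to compound at 1 or 10 μM for 24 h. Viability read by MUH hydrolysis (0.01 mg/mL, 30 min, 37 °C; ex 330/em 450 nm) as percent of untreated cells; two-way ANOVA with Tukey post hoc.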

[3] = tested on: SH-SY5Y; experiment: Induction of apoptosis in human SH-SY5Y cells assessed as increase in caspase-3 activity at 1 uM incubated for 72 hrs by colorimetric assay relative to control; format: functional
Summary of the method: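 Cells treated 72 h, collected, PBS-rinsed, lysed on ice 10 min; protein quantified by Bradford. Lysates incubated 2 h at 37 °C with 2× reaction buffer containing 10 mM dithiothreitol and DEVD-pNA caspase-3 substrate. Free pNA read by absorbance at 405 nm; activity expressed as fold over untreated cells. At least 3 independent experiments.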

[4] = tested on: SH-SY5Y; experiment: Induction of cell cycle arrest in human SH-SY5Y cells assessed as proportion of cells at sub-G1 phase at 1 uM incubated for 72 hrs by propidium iodide staining based flow cytometry (reference value: 5.56%)
[5] = tested on: SH-SY5Y; experiment: Induction of cell cycle arrest in human SH-SY5Y cells assessed as accumulation of cells at sub-G1 phase at 1 to 10 uM incubated for 72 hrs by propidium iodide staining based flow cytometry; format: functional; settings: dose 1-10 µM
Summary of the method: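 SH-SY5Y exposed to 1 or 10 μM for 72 h, collected, fixed in 70% ice-cold ethanol, stained with propidium iodide-containing cell-cycle reagent 30 min in the dark at room temperature, and analysed by flow cytometry for G0/G1, S, G2/M and sub-G1 fractions; one-way ANOVA, Bonferroni.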

[6] = tested on: SH-SY5Y; experiment: Induction of apoptosis in human SH-SY5Y cells assessed as increase in PARP cleavage by measuring decrease in PARP protein expression at 10 uM incubated for 72 hrs by flow cytometry relative to control; format: functional; set-up: scale not given: the % may be the effect or the level left
Summary of the method: (§1)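 SH-SY5Y cells, cultured in DMEM with 10% FBS at 37 °C and 5% CO2, were treated for 72 h. Cells were fixed in 4% paraformaldehyde and permeabilized with 90% cold methanol. They were stained with anti-PARP (1:100) and then an Alexa Fluor 488 secondary (1:200). Mean fluorescence intensity was read by flow cytometry and expressed as fold change versus control cells.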

[7] = tested on: SH-SY5Y; experiment: Induction of apoptosis in human SH-SY5Y cells assessed as increase in PARP cleavage by measuring decrease in PARP protein expression at 1 uM incubated for 72 hrs by flow cytometry relative to control; format: functional; set-up: scale not given: the % may be the effect or the level left
Summary of the method: as §1

[8] = tested on: SH-SY5Y; experiment: Cytotoxicity against human SH-SY5Y cells assessed as reduction in cell viability pretreated with SFN followed by compound treatment by MUH reagent based spectrophotometric analysis; format: functional
[9] = tested on: Neurosphere; experiment: Neuroprotective activity against C57BL/6N mouse neurosphere assessed as effect on neurospheres size at 2.5 to 5 uM measured after 7 days by bright field microscopy; format: functional, tissue-based; settings: dose 2.5-5 µM, time 7.0 day
Summary of the method: (§2)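 Neurospheres from sub-ventricular zone of 8-month-old male C57BL/6N mice, dissociated with Accutase, plated as single cells 5 × 10³/well in suspension in EGF/FGF2/N2/B27 medium with 2.5–50 μM compound or DMSO for 7 days. Daily brightfield live imaging; sphere count and total area per image, aggregates >400 μm² only.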

[10] = tested on: Neurosphere; experiment: Neuroprotective activity against C57BL/6N mouse neurosphere assessed as increase in NPC proliferation by measuring increase in neurospheres number at 2.5 to 5 uM measured after 7 days by bright field microscopy; format: functional, tissue-based; settings: dose 2.5-5 µM, time 7.0 day
Summary of the method: as §2

[11] = tested on: Neurosphere; experiment: Neuroprotective activity against C57BL/6N mouse neurosphere assessed as increase in NPCs spontaneous differentiation by measuring decrease in Nestin-positive cells at 2.5 to 5 uM measured after 7 days by immunofluorescence analysis; format: functional, cell-based; settings: dose 2.5-5 µM, time 7.0 day
Summary of the method: (§3)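 Thirty 7-day neurospheres plated on Matrigel-coated coverslips with 2.5 or 5 μM compound or DMSO, differentiated 7 days, fixed in 4% PFA, immunostained for Nestin, DCX, Olig2 or GFAP with Alexa 555 secondaries, DAPI counterstain. Intensity index = marker-positive intensity / total DAPI intensity; mean ± SD of 3 fields per condition.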

[12] = tested on: SH-SY5Y; experiment: Potentiation of H2O2-induced cytotoxicity in human SH-SY5Y cells assessed as cell viability at 50 uM pretreated for 24 hrs followed by incubation for 1 hr with H2O2 and incubated in drug-free medium for 22 hrs by MUH reagent based spectrophotometric analysis (reference value: 50.8%); format: functional; settings: time 25 hrs, read-out: Activity
[13] = tested on: Neurosphere; experiment: Toxicity against C57BL/6N mouse neurosphere at 25 to 50 uM measured after 7 days by bright filed microscopy; format: tissue-based; settings: in vitro, 168 h
Summary of the method: as §2

[14] = tested on: Neurosphere; experiment: Neuroprotective activity against C57BL/6N mouse neurosphere assessed as increase in NPCs spontaneous differentiation by measuring GFAP-positive cells at 2.5 to 5 uM measured after 7 days by immunofluorescence analysis; format: functional, tissue-based; settings: dose 2.5-5 µM, time 7.0 day
Summary of the method: as §3

[15] = Cytotoxicity against human HepG2 cells assessed as reduction in cell viability incubated for 24 hrs by MTT assay; format: toxicity, cell-based
Summary of the method: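 HepG2 in MEM with 10% FBS, plated 1.5 × 10⁴ cells/well; after 24 h exposed to 0.010–100 μM compound or vehicle for 24 h. MTT (0.2 mg/mL in PBS) for 2 h at 37 °C, formazan dissolved in DMSO, absorbance at 570 nm. Viability relative to vehicle controls, mean ± SD, n = 4.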

[16] = tested on: SH-SY5Y; experiment: Neuroprotective activity against H2O2-induced cytotoxicity in human SH-SY5Y cells assessed as increase in cell viability at 1 to 50 uM pretreated for 24 hrs followed by incubation for 1 hr with H2O2 and incubated in drug-free medium for 22 hrs by MUH reagent based spectrophotometric analysis; format: functional; settings: dose 1-50 µM, time 25.0 hrs
Summary of the method: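 SH-SY5Y pretreated 24 h with 1, 10 or 50 μM compound, exposed 1 h to H2O2, then 22 h recovery in drug-free complete medium. H2O2 level printed as 300 μM in methods but 600 μM in figure legend. Viability by MUH fluorescence (ex 330/em 450 nm) vs untreated cells; one-way ANOVA, Tukey.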

[17] = tested on: Neurosphere; experiment: Neuroprotective activity against C57BL/6N mouse neurosphere assessed as increase in NPCs spontaneous differentiation by measuring Olig2-positive cells at 2.5 to 5 uM measured after 7 days by immunofluorescence analysis; format: functional, tissue-based; settings: dose 2.5-5 µM, time 7.0 day
Summary of the method: as §3

[18] = tested on: SH-SY5Y; experiment: Cytotoxicity against human SH-SY5Y cells assessed as cell viability at 100 uM incubated for 24 to 72 hrs by MUH reagent based spectrophotometric analysis; format: functional; settings: time 24-72 hrs, read-out: Activity
Summary of the method: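 SH-SY5Y in DMEM/10% FBS seeded 0.75 × 10⁴ cells/well, after 24 h treated with 0.1–100 μM for 24, 48 or 72 h. Washed, incubated with MUH 0.01 mg/mL in PBS 30 min at 37 °C in the dark; fluorescence ex 330/em 450 nm, normalized to untreated cells. IC50 by nonlinear regression, log(inhibitor) vs normalized response.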

SMILES | Activity [1] [%] | Activity [2] | fold change (FC) [3] | Activity [4] [%] | Activity [5] | Activity [6] [%] | Activity [7] [%] | Activity [8] | Activity [9] | Activity [10] | Activity [11] | viability at 50 µM [12] [%] | Activity [13] | Activity [14] | IC50 at 24 h [15] [µM] | Activity [16] | Activity [17] | viability at 100 µM [18] [%]
CC1=C(NCc2ccc(C(=O)Nc3ccccc3N)cc2)C(=O)c2ccccc2C1=O | 42.32 | Active | 1.2 | 28.03 | Active | 56.81 | 44.81 | Active |  |  |  |  |  |  |  |  |  | 
CC1=C(NCCCCNC(=O)CS)C(=O)c2ccccc2C1=O |  |  |  |  |  |  |  |  | inactive | Active | Active | 28.2 | Toxic | inactive | 25.5 | inactive | inactive | 70
